Bioassay records from PubChem BioAssay.
SDO1 yeast rescue: restores growth of sdo1-depleted yeast; S. cerevisiae sdo1-depleted JHY4D growth rescue, OD600 30 h; stronger effect = higher value; pdr5 snq2 efflux-pump mutant strain; z-score at 10 µM; 140,000 compounds, 0.21% hits;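 active = z-score above 3 at both the 24 hr and the 30 hr optical density reads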;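 also: z-score against mean and SD of all compound wells on the same plate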
ABCB1 inh: blocks JC-1 efflux by human ABCB1 transporter; P08183; CCRF-Adr cells, flow cytometry; inhibition, % at 6.6 µM; 190,000 compounds, 0.067% hits; AID 1326; in the data active = inhibition above about 40%;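 also: 0% = vehicle and 100% = reference inhibitor; higher value means more JC-1 retained so stronger ABCB1 efflux block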
Insulin prom up: MIN6 insulin promoter up-regulation; MIN6 insulin promoter-GFP reporter, high-content imaging; stronger effect = higher value; z-score at 5 µM; 190,000 compounds, 0.3% hits;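 active = z-score above 3 at 5 µM with at least 500 cells counted in the well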
Autophagy mod: autophagy modulation, high-content screen. MEF GFP-LC3 puncta imaging; test concentration mostly 10 µM. calls only at 10 µM (by protocol). 190,000 compounds, 0.98% hits;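 active = percentage of spot-positive cells more than 3 SD above its plate mean, without a fluorescence outlier flag or 80% toxicity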;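 also: spot-positive cell cutoff set from DMSO-treated cells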
ROMK mod: modulators of human ROMK potassium channel; B-score at 10 µM; 130,000 compounds, 2% hits; Tet-inducible ROMK, thallium flux fluorescence; actives lie on both sides;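 active = signal ratio slope over the read window, or its plate-corrected B-score, at least 3 SD from the plate mean, either direction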;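 also: B-score of the F/F0 ratio slope over 7 to 12 s after thallium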
ABCG2 inh: inhibitors of human ABCG2 transporter, ABCB1 counter-screen | 190,000 compounds, 0.1% hits | Q9UNQ0 | inhibition, % at 6.6 µM | IgMXP3 cells, JC-1 efflux, flow cytometry;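 active = inhibition above 80%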;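 also: 0% = DMSO and 100% = nicardipine control wells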
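System: two drug-resistant human cell lines, ABCG2 and ABCB1; controls: nicardipine high and DMSO low controls; times: 10 min exposure at 25 °C with rotation, no wash; detection: flow cytometry of retained JC-1 fluorescence; read-out basis: percent efflux inhibition, scaled nicardipine 100% to DMSO 0%; doses: one concentration, 6.6 µM final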
SDO1 rescue DR: confirmation of growth rescue in SDO1-depleted yeast, bone marrow failure; 440 compounds, 44% hits; shares compounds with SDO1 yeast rescue; OD recovery (no concentration beside the values); S. cerevisiae JHY4D (SDO1-depleted) growth rescue, OD600, 30 h; stronger effect = higher value; efflux-deficient strain, SNQ2 and PDR5 mutated;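 active = yeast growth recovered at 30 hours, either rising with dose fitted slope above 0.001 or with average optical density gain above 0.07, some results past the limit were not filed as active; inactive = growth falling with dose or no effect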;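 also: gain in OD600 from 0 h to 30 h averaged across all seven doses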
An asterisk follows results filed as active; i = inactive; / = no result shown. Shown are actives, neighbours in structure and some others; about 2.3% of the full set was active somewhere.

SMILES | SDO1 yeast rescue | ABCB1 inh | Insulin prom up | Autophagy mod | ROMK mod | ABCG2 inh | SDO1 rescue DR
CCOC(=O)c1cnn2c(C(F)(F)F)cc(-c3ccccc3)nc12 | -0.04 | 0 | / | i | / | 7 | /
CCN=C1S/C(=C\c2cn(CC)c3ccccc23)C(=O)N1CC | 7.9* | 1 | -2 | i | 0.28 | 5 | 0.092*
CCCCOc1ccc(C(=O)N/N=C/c2ccc(OCCN3CCCCC3)c(OC)c2)cc1 | 9* | 1 | 0.24 | i | / | 7 | 0.11*
COc1ccc(/C=N\NC(=O)COc2ccc(Cl)cc2Cl)c(C(=O)O)c1OC | 2.5 | 0 | 0.02 | i | 1.6 | 1 | 0.042
COc1ccc(-n2cnnc2SCc2cnc(-c3ccccc3)s2)cc1 | 3.1* | 1 | 0.16 | i | / | 2 | 0.082
CC1(C)c2ccccc2-n2c1cc1oc(=O)cc(O)c1c2=O | / | / | 0.88 | / | 0.004 | / | /
COC(=O)C1=C(C)NC(C)=C(C(=O)OC)C1c1ccc(OC(=O)c2ccco2)cc1 | 10* | 0 | 0.5 | i | 1.9 | 0 | 0.079*
COc1ccccc1-c1cc(C(=O)NCCN2CCOCC2)no1 | 1.5 | 1 | 0.08 | i | 0.023 | 18 | 0.042
CCOC(=O)c1sc(NC(=S)NC(=O)c2ccccc2Cl)c(C(=O)OCC)c1C | -0.21 | 0 | -0.21 | i | / | 0 | /
CCCCNC(=O)CNC(=S)N(Cc1ccccc1F)C1CCCCC1 | / | 1 | -0.6 | i | -0.64 | 2 | /
S=C(c1ccc(-c2cccc(Cl)c2)o1)N1CCCCC1 | / | -2 | -0.08 | i | / | -2 | /
O=C(CSc1nnc(SCC(=O)c2ccco2)s1)c1ccco1 | 2.5 | 0 | 1.1 | i | 0.7 | 1 | 0.062
O=C(O)CCCn1nc(C(F)(F)F)c2c1CCCCC2 | 3.4* | 1 | / | i | 0.13 | 3 | 0.061*
CCOC(=O)c1cncc(C#CCO)c1 | / | / | 0.24 | / | / | / | /
O=C1COc2ccc(C(=O)COC(=O)c3ccc4ccccc4n3)cc2N1 | 1.7 | 1 | 0.51 | i | / | 34 | 0.099*
CC(=O)C1C(c2ccc(F)cc2)C2C(C)=NN=C2CC1(C)O (stereo not drawn) | 9.7* | 0 | 2 | i | 1.1 | 0 | 0.072*
CCOc1ccccc1/C=N/Nc1ccccc1[N+](=O)[O-] | 1.2 | 6 | 0.39 | i | / | 11 | 0.052
CCOC(=O)C1(CCCc2ccccc2)CCN(C(=O)C(C)n2cncn2)CC1 (stereo not drawn) | / | 1 | -0.52 | i | / | 3 | /
Cc1cc(C)nc(SCC(=O)Nc2ncc(Cc3cccc(Cl)c3)s2)n1 | 1.2 | 0 | / | i | 0.18 | 0 | 0.091*
CCOC(=O)C(CC)Sc1nc2c(cnn2-c2ccccc2)c(=O)[nH]1 (stereo not drawn) | -1.1 | 0 | 1.2 | i | / | 2 | /
COc1cccc(Cn2c(=S)[nH]c3ccc(N4CCOCC4)cc3c2=O)c1 | -1.4 | 0 | 0.37 | i | -0.99 | 1 | /
Cc1nc2ccccc2c(=O)n1/N=C/c1cccnc1 | 3.1* | 1 | -0.28 | i | 0.097 | 6 | 0.053
Cc1cc(C(=O)Nc2sc3c(c2C#N)CCC(C)C3)cs1 (stereo not drawn) | 2.2 | 0 | 0.15 | i | -0.093 | 1 | 0.055
O=C(Nc1ccccc1)C1CC(=O)N(C2CCCCC2)C1 (stereo not drawn) | 4.1* | 1 | 0.6 | i | / | 2 | 0.053
O=c1c2ccccc2nc(-c2ccccc2)n1CCN1CCOCC1 | 0.19 | 1 | 0.24 | i | / | 3 | /
SMILES | SDO1 yeast rescue | ABCB1 inh | Insulin prom up | Autophagy mod | ROMK mod | ABCG2 inh | SDO1 rescue DR
COc1ccccc1N(CC(=O)N/N=C/c1ccc(C(=O)O)cc1)S(=O)(=O)c1ccc(C)cc1 | / | / | 1 | / | 0.86 | / | /
CC1CCCCN1C(=O)COc1ccccc1F (stereo not drawn) | / | 1 | / | i | -0.5 | 1 | /
O=C(Nc1ccc(S(=O)(=O)N2CCCCCC2)cc1)c1ccco1 | 1.4 | 0 | -0.21 | i | -0.41 | 7 | 0.07
COC(=O)[C@@]1(Cc2ccc(OC)cc2)[C@H]2c3cc(C(=O)N4CCCC4)n(CCSCCO)c3C[C@H]2CN1C(=O)c1ccccc1 | 0.33 | 2 | -0.26 | i | -0.71 | 10 | /
Cn1c(SCc2ccc([N+](=O)[O-])cc2)nnc1-c1cccnc1 | / | 1 | 0.3 | i | -0.083 | 12 | /
COC(=O)c1ccc(C(C(=O)NC2CCCCC2)N(C(=O)Cc2cccs2)C2CC2)cc1 (stereo not drawn) | 0.29 | 2 | -0.6 | i | / | 4 | /
Cc1cccc(NC(=O)COC(=O)CNC(=O)C2CCCCC2)c1 | 5.7* | 0 | 0.84 | i | 0.018 | 1 | 0.067
COC(=O)C(C)N(C(=O)c1cccc(Cl)c1)c1c(C)cccc1C (stereo not drawn) | 5.6* | 1 | 0.66 | i | 0.58 | 1 | 0.056
Cc1ccc(C)c(OCCCC(=O)Nc2nccs2)c1 | 10* | 1 | -0.24 | i | 0.22 | 7 | 0.087*
COc1ccc(C2=NOC(C(=O)Nc3cccnc3)C2)cc1 (stereo not drawn) | 3.5* | 0 | / | i | / | 1 | 0.038
COc1cccc2sc(NN)nc12 | / | -1 | / | i | 0.26 | -2 | /
CCOc1cc(Br)c(C(=O)O)cc1OCC | 0.32 | 0 | / | i | / | -1 | /
COc1cc2c(cc1OC)CN(C(=S)Nc1c(C)cccc1C)CC2 | 0.13 | 1 | 0.43 | i | 0 | 0 | /
Cn1c(N)c(C(=O)COC(=O)c2ccc([N+](=O)[O-])o2)c(=O)n(C)c1=O | / | / | 0.86 | / | / | / | /
O=C(NCCN1C(=O)S/C(=C\c2cccnc2)C1=O)c1cc(S(=O)(=O)N2CCOCC2)ccc1F | / | / | 0.22 | / | / | / | /
Cc1nn(Cc2ccccc2)c2c1C(c1ccncc1)C(C#N)=C(N)O2 (stereo not drawn) | 0.71 | 1 | 0.12 | / | / | 2 | /
COc1ccc(C(=O)C2CCCN(Cc3ccc(C#CCCO)cc3)C2)cc1F (stereo not drawn) | / | 0 | 0.09 | i | -0.41 | 0 | /
COc1ccc(C(=O)NCCc2cn3ccc(C)cc3n2)cc1 | 1.1 | 1 | -1 | i | / | 2 | 0.081*
O=C(COC(=O)c1cc(S(=O)(=O)N2CCCC2)ccc1O)Nc1ccc(S(=O)(=O)N2CCOCC2)cc1 | / | / | -0.13 | / | / | / | /
CN(Cc1cccs1)C(=O)c1ccc(S(=O)(=O)N2CCCCC2)cc1 | / | / | 0.13 | / | / | / | /
CCOc1ccccc1NC(=O)NC(=O)N(C)S(=O)(=O)c1ccc(C)cc1 | / | 0 | -0.21 | i | 0.019 | 3 | /
CCOc1cc(NC(=O)c2ccco2)c(OCC)cc1NC(=O)c1cc(OC)c(OC)c(OC)c1 | 1.2 | 16 | -3 | i | / | 55 | 0.068
Nc1nc(NC(=O)c2ccco2)nn1-c1ccccc1 | 3.1* | 0 | -0.46 | i | 0.56 | 2 | 0.048
CN1CCN(c2ccc(Cl)cc2NC(=O)c2ccc(S(=O)(=O)N(C)C)cc2)CC1 | 4.3* | 2 | / | i | -0.48 | 5 | 0.045
